Assay results taken from ChEMBL document CHEMBL4725404, “Design, synthesis and biological evaluation of 4-aryl-5-aminoalkyl-thiazole-2-amines derivatives as ROCK II inhibitors” (Bioorg Med Chem, 2020).

Assays:
[1] = biological target: T1, Rho-associated protein kinase 2 (Homo sapiens, UniProt O75116); test: Inhibition of ROCK2 (unknown origin) using C-terminus recombinant MBS (654-880 residues) as substrate at 10 uM incubated for 30 mins in presence of ATP by ELISA relative to control
Procedure, shortened: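 ROCK II activity ELISA kit; compounds screened at 10 µM for percent inhibition. Kinase reaction incubated at 30 °C for 30 min, then washed. Horseradish peroxidase-conjugated anti-AF20 antibody added for 30 min at room temperature. TMB substrate developed and absorbance read at 450 nm. Inhibition rate derived from OD450.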
Target sequence in this assay (O75116 whole entry, looked up, the tested form may be a part): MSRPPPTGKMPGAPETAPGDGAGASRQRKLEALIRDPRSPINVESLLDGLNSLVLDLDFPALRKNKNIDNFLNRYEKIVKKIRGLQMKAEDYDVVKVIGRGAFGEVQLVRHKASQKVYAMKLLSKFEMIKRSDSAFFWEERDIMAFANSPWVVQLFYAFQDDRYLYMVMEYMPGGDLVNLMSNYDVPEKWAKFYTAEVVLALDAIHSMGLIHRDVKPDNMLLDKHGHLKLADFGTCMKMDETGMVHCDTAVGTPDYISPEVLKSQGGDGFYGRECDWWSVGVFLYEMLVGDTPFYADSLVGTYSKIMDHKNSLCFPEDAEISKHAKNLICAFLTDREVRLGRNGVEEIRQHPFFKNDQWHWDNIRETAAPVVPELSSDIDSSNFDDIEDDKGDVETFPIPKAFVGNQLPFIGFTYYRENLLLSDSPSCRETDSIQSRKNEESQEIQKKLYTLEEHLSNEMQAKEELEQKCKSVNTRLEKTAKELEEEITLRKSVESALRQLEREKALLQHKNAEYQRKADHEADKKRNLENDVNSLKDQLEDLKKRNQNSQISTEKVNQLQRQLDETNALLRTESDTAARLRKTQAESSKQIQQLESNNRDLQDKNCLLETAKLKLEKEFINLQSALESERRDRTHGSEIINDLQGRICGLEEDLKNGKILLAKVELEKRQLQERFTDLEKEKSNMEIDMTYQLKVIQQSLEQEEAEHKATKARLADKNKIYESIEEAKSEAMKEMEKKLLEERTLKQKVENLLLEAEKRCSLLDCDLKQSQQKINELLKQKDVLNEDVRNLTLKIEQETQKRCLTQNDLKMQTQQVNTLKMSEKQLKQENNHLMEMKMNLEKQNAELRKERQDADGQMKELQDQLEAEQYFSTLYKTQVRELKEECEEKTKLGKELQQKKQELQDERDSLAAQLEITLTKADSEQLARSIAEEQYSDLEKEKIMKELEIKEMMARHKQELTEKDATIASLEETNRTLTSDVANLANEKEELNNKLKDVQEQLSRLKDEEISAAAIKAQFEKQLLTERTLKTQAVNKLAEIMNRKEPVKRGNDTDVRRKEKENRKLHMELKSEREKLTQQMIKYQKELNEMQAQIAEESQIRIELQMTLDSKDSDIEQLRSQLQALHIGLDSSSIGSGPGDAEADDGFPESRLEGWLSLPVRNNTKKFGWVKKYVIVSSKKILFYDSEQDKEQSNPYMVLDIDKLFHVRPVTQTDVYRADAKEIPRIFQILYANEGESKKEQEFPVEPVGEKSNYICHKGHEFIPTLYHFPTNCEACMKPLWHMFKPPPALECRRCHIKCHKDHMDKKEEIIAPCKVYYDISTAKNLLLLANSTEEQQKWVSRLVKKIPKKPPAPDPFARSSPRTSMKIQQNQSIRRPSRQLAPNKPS

[2] = biological target: T1, Rho-associated protein kinase 2; test: Inhibition of ROCK2 (unknown origin) using C-terminus recombinant MBS (654-880 residues) as substrate incubated for 30 mins in presence of ATP by ELISA
Procedure, shortened: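 Compounds with significant single-point inhibition were run in full concentration–response in the ROCK II ELISA kit. Kinase step at 30 °C for 30 min, then wash. Anti-AF20 HRP antibody applied for 30 min at room temperature, followed by TMB colour development read at OD 450 nm. IC50 calculated by nonlinear regression of inhibition rates.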
Target sequence in this assay (O75116 whole entry, the tested form may be a part): as the sequence (O75116 whole entry, looked up, the tested form may be a part) above

| Compound | inhibition [1] | IC50 [2] |
| --- | --- | --- |
| O=C(Nc1nc(-c2ccncc2)c(CN2CCCCC2)s1)c1ccncc1 | 48.2% |  |
| CN(C)Cc1sc(NC(=O)C2COc3ccccc3O2)nc1-c1cccnc1 (stereo not drawn) | 58.1% | 4960 nM |
| CN(C)CCc1sc(NC(=O)c2ccncc2)nc1-c1ccncc1 | 48.8% |  |
| O=C(Nc1nc(-c2ccncc2)c(CN2CCOCC2)s1)c1ccncc1 | 58.1% |  |
| O=C(Nc1nc(-c2cccnc2)c(CN2CCOCC2)s1)c1ccncc1 | 51.1% |  |
| CN(C)Cc1sc(NC(=O)c2cccnc2)nc1-c1cccnc1 | 33.9% |  |
| O=C(Nc1nc(-c2cccnc2)c(CN2CCCCC2)s1)c1cccnc1 | 28.5% |  |
| CN1CCN(c2sc(NC(=O)c3ccncc3)nc2-c2ccncc2)CC1 | 34.3% |  |
| CN(C)C(=O)Cc1sc(NC(=O)c2ccncc2)nc1-c1ccncc1 | 38.1% |  |
| O=C(Nc1nc(-c2ccncc2)c(CN2CCCC2)s1)c1ccncc1 | 47.6% |  |
| O=C(Nc1nc(-c2cccnc2)c(CN2CCOCC2)s1)C1COc2ccccc2O1 (stereo not drawn) | 63.8% | 1730 nM |
| O=C(Nc1nc(-c2ccncc2)c(N2CCOCC2)s1)C1COc2ccccc2O1 (stereo not drawn) | 76.3% | 130 nM |
| CC(C)N(C)c1sc(NC(=O)c2ccncc2)nc1-c1ccncc1 | 32.1% |  |
| O=C(Nc1nc(-c2ccncc2)c(CN2CCOCC2)s1)C1COc2ccccc2O1 (stereo not drawn) | 87.4% |  |
| O=C(Nc1nc(-c2cccnc2)c(CN2CCCC2)s1)C1COc2ccccc2O1 (stereo not drawn) | 61.3% |  |
| CC(C)N(C)Cc1sc(NC(=O)c2cccnc2)nc1-c1cccnc1 | 38.1% |  |
| CN(C)CCc1sc(NC(=O)C2COc3ccccc3O2)nc1-c1ccncc1 (stereo not drawn) | 78.5% | 90 nM |
| CN1CCN(Cc2sc(NC(=O)c3cccnc3)nc2-c2cccnc2)CC1 | 32.1% |  |
| CN(C)Cc1sc(NC(=O)c2ccncc2)nc1-c1cccnc1 | 35.3% |  |
| O=C(Nc1nc(-c2cccnc2)c(CN2CCOCC2)s1)c1cccnc1 | 41.1% |  |
| O=C(Nc1nc(-c2ccncc2)cs1)C1COc2ccccc2O1 (stereo not drawn) | 91.3% |  |
| CN(C)C(=O)Cc1sc(NC(=O)C2COc3ccccc3O2)nc1-c1ccncc1 (stereo not drawn) | 56.9% | 8830 nM |
| O=C(Nc1nc(-c2ccncc2)c(CN2CCOCC2)s1)c1cccnc1 | 52.2% |  |
